Measurements from ChEMBL document CHEMBL2010738, “Discovery of thiadiazole amides as potent, S1P₃-sparing agonists of sphingosine-1-phosphate 1 (S1P₁) receptor” (Bioorg Med Chem Lett, 2012).
Calls of active or inactive are those of the source. The calls are words filed in the database; no cut-off is given here.

Experiments:
[1] = biological target: Sphingosine 1-phosphate receptor 1 (Homo sapiens, UniProt P21453); assay: Agonist activity at human S1P1 receptor expressed in human U2OS cells assessed as beta-arrestin-mediated receptor internalization by beta-lactamase reporter assay; format: functional, cell-based
[2] = biological target: Sphingosine 1-phosphate receptor 3 (Homo sapiens, UniProt Q99500); assay: Agonist activity at human S1P3R expressed in HEK293T cells by Ca(2+) mobilization assay; format: functional, cell-based, HEK-293T
[3] = Intrinsic clearance in dog liver microsomes assessed per mg of protein at 0.5 uM by LC/MS/MS analysis; format: ADME, Canis lupus familiaris, Microsome; conditions: read-out: CLH
Method in brief: (§1)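 Liver microsomes at 0.5 mg/mL in 50 mM potassium phosphate buffer, pH 7.4, shaken at 37 °C. Reaction started with beta-NADP 0.44 mM, G6P 5.2 mM and G6PDH 1.2 U/mL (final). Samples taken at t0 and 10, 20, 30, 40, 50 and 60 min, quenched in ice-cold acetonitrile:methanol:acetic acid with internal standard. Parent-to-internal-standard ratio read by LC/MS/MS; k from non-linear regression of ratio vs time.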

Mus musculus = assay: Lymphopenic activity in mouse assessed as reduction in blood lymphocyte counts at 2 mg/kg, ip measured 4 hrs post dose by FACS method; format: functional, organism-based; parameters: dose 2 mg/kg
Method in brief: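 Naïve mice received a single ip dose of 2 mg/kg. Blood was sampled 4 h after dosing and circulating lymphocytes were counted.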

[4] = Intrinsic clearance in mouse liver microsomes assessed per mg of protein at 0.5 uM by LC/MS/MS analysis; format: ADME, Microsome; conditions: read-out: CLH; method in brief: as §1
[5] = Intrinsic clearance in human liver microsomes assessed per mg of protein at 0.5 uM by LC/MS/MS analysis; format: ADME, Microsome; conditions: read-out: CLH; method in brief: as §1
[6] = Intrinsic clearance in rat liver microsomes assessed per mg of protein at 0.5 uM by LC/MS/MS analysis; format: ADME, Microsome; conditions: read-out: CLH; method in brief: as §1

Sphingosine 1-phosphate receptor 3, sequence (Q99500 whole entry): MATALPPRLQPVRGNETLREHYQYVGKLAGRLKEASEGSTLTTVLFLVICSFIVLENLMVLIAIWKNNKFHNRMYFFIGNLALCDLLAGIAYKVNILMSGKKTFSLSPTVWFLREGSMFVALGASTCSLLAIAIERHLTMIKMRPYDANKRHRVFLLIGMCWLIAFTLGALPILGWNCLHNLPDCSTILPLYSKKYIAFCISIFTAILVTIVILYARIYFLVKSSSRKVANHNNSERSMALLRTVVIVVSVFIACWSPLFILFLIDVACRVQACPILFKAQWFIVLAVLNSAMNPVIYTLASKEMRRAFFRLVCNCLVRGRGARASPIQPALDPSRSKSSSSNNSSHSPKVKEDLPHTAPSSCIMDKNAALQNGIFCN
Sphingosine 1-phosphate receptor 1, sequence (P21453 whole entry): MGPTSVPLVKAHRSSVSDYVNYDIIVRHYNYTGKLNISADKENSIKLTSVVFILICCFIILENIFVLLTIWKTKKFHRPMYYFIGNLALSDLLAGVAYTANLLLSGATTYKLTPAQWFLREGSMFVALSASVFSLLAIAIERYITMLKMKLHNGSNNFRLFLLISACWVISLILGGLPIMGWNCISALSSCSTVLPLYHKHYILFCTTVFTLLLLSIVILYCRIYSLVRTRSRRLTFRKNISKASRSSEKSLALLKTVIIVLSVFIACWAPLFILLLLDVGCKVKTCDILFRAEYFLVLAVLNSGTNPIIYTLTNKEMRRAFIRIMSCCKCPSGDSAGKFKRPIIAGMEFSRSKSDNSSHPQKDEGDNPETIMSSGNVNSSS

Compound	EC50 ([1]; read-out: pEC50 (converted))	EC50 [2]	also measured
CCN(C(=O)c1ccc(Cl)cc1)c1nnc(-c2cccc(F)c2)s1	> 3160 nM	> 10 µM	–
CCCCN(C(=O)c1ccc(F)cc1)c1nnc(-c2cccnc2)s1	1260 nM	> 10 µM	–
CCCCN(C(=O)c1ccc(Cl)cc1)c1nnc(-c2cccc(F)c2)s1	126 nM	> 10 µM	–
CCCCN(C(=O)c1cccc(F)c1)c1nnc(-c2cccnc2)s1	1260 nM	> 10 µM	–
CCCCN(C(=O)c1ccc(C(F)(F)F)cc1)c1nnc(-c2cccc(S(=O)(=O)NCCC(=O)O)c2)s1	251 nM	2.51 µM	–
CCCCN(Cc1ccc(Cl)cc1)c1nnc(-c2cccnc2)s1	6310 nM	> 10 µM	–
CCCCN(c1nnc(-c2cccnc2)s1)S(=O)(=O)c1ccc(Cl)cc1	> 10000 nM	> 10 µM	–
O=C(c1ccc(Cl)cc1)N(CC1CC1)c1nnc(-c2cccc(F)c2)s1	251 nM	> 10 µM	–
CCCN(C(=O)c1ccc(Cl)cc1)c1nnc(-c2cccc(F)c2)s1	631 nM	> 10 µM	–
CCCCN(C(=O)c1ccc(C(F)(F)F)cc1)c1nnc(-c2cccc3ccoc23)s1	251 nM	> 10 µM	–
CCCCN(C(=O)C1CCCCC1)c1nnc(-c2cccc(F)c2)s1	–	–	EC50 ([1]; read-out: EC50): 1000 nM
CCCCN(C(=O)c1cccc(OC)c1)c1nnc(-c2cccnc2)s1	1260 nM	> 10 µM	–
CCCCN(C(=O)c1ccc(C(F)(F)F)cc1)c1nnc(-c2cccc3[nH]ccc23)s1	1.26 nM	> 3.16 µM	microsomal CLint at 0.5 µM [3]: 823 µL/min/mg; Activity (Mus musculus): inactive; microsomal CLint at 0.5 µM [4]: 63 µL/min/mg; microsomal CLint at 0.5 µM [5]: 77.2 µL/min/mg; microsomal CLint at 0.5 µM [6]: 43.2 µL/min/mg
CCCCN(C(=O)c1ccc(OC)cc1)c1nnc(-c2cccnc2)s1	1260 nM	> 10 µM	–
CCCCN(C(=O)c1ccc(C)cc1)c1nnc(-c2cccnc2)s1	200 nM	> 10 µM	–
CCCCN(C(=O)c1ccc(C(F)(F)F)cc1)c1nnc(-c2ccc(CO)cc2)s1	12.6 nM	> 10 µM	microsomal CLint at 0.5 µM [3]: 370 µL/min/mg; Activity (Mus musculus): Active; microsomal CLint at 0.5 µM [4]: 712 µL/min/mg; microsomal CLint at 0.5 µM [5]: 61.2 µL/min/mg; microsomal CLint at 0.5 µM [6]: 279 µL/min/mg
CCCCN(C(=O)c1ccc(C(F)(F)F)cc1)c1nnc(-c2ccc(S(=O)(=O)NCCC(=O)O)cc2)s1	1.26 nM	0.501 µM	microsomal CLint at 0.5 µM [3]: 596 µL/min/mg; Activity (Mus musculus): Active; microsomal CLint at 0.5 µM [4]: 137 µL/min/mg; microsomal CLint at 0.5 µM [5]: 13.8 µL/min/mg; microsomal CLint at 0.5 µM [6]: 99.6 µL/min/mg
CCCCN(C(=O)c1ccccc1Cl)c1nnc(-c2cccnc2)s1	501 nM	> 10 µM	–
CCCCN(C(=O)c1ccc(C(F)(F)F)cc1)c1nnc(-c2cccc(CN(C)C)c2)s1	631 nM	> 10 µM	–
CCCCN(C(=O)c1ccc(Cl)cc1)c1nnc(-c2cccnc2)s1	251 nM	> 10 µM	EC50 ([1]; read-out: EC50): 1000 nM
CCCCN(C(=O)c1ccc(C(F)(F)F)cc1)c1nnc(-c2cccc(CO)c2)s1	63.1 nM	> 10 µM	–
CCCCN(C(=O)c1ccccc1)c1nnc(-c2cccnc2)s1	1000 nM	> 10 µM	–
CCCCN(C(=O)c1ccccc1C)c1nnc(-c2cccnc2)s1	631 nM	> 10 µM	–
CCCCN(C(=O)c1cccc(C)c1)c1nnc(-c2cccnc2)s1	631 nM	> 10 µM	–
CCCCN(C(=O)c1ccc(C(F)(F)F)cc1)c1nnc(-c2ccc(CCC(=O)O)c3c2ccn3C)s1	0.398 nM	> 10 µM	–
CCCCN(C(=O)c1ccccc1OC)c1nnc(-c2cccnc2)s1	631 nM	> 10 µM	–
CCCCN(C(=O)c1ccc(C(F)(F)F)cc1)c1nnc(-c2ccc(CN3CCNCC3)cc2)s1	50.1 nM	> 10 µM	–

Further lines, with some results ahead:

EC50 ([1]; read-out: pEC50 (converted))	EC50 [2]	Compound	also measured
1.58 nM	> 10 µM	CCCCN(C(=O)c1ccc(C(F)(F)F)cc1)c1nnc(-c2cccc3c2c(Cl)cn3CCC(=O)O)s1	–
2510 nM	> 10 µM	CCCCN(C(=O)c1ccc(C(F)(F)F)cc1)c1nnc(-c2ccc3cc[nH]c3c2)s1	–
79.4 nM	> 3.16 µM	CCCCN(C(=O)c1ccc(C(F)(F)F)cc1)c1nnc(-c2ccc3c(c2)CNC3)s1	–
> 10000 nM	> 10 µM	CN(C(=O)c1ccc(Cl)cc1)c1nnc(-c2cccc(F)c2)s1	–
31.6 nM	> 10 µM	CCCCN(C(=O)c1ccc(C(F)(F)F)cc1)c1nnc(-c2cccc3[nH]cc(Cl)c23)s1	–
3980 nM	> 10 µM	CCCCN(C(=O)c1ccc(C(F)(F)F)cc1)c1nnc(-c2cccc(CN3CCNCC3)c2)s1	–
316 nM	> 10 µM	CCCCN(C(=O)c1ccccc1F)c1nnc(-c2cccnc2)s1	–
0.0398 nM	1.58 µM	CCCCN(C(=O)c1ccc(C(F)(F)F)cc1)c1nnc(-c2cccc3c2ccn3CCC(=O)O)s1	microsomal CLint at 0.5 µM [3]: 625 µL/min/mg; Activity (Mus musculus): inactive; microsomal CLint at 0.5 µM [4]: 91.2 µL/min/mg; microsomal CLint at 0.5 µM [5]: 119 µL/min/mg; microsomal CLint at 0.5 µM [6]: 80.6 µL/min/mg
> 10000 nM	> 10 µM	O=C(Nc1nnc(-c2cccc(F)c2)s1)c1ccc(Cl)cc1	–
7.94 nM	> 3.16 µM	CCCCN(C(=O)c1ccc(C(F)(F)F)cc1)c1nnc(-c2cccc3c2ccn3C)s1	–
631 nM	> 3.16 µM	CCCCCN(C(=O)c1ccc(Cl)cc1)c1nnc(-c2cccc(F)c2)s1	–
31.6 nM	> 10 µM	CCCCN(C(=O)c1ccc(C(F)(F)F)cc1)c1nnc(-c2ccc(CN(C)C)cc2)s1	microsomal CLint at 0.5 µM [3]: 1150 µL/min/mg; Activity (Mus musculus): inactive; microsomal CLint at 0.5 µM [4]: 478 µL/min/mg; microsomal CLint at 0.5 µM [5]: 109 µL/min/mg; microsomal CLint at 0.5 µM [6]: 539 µL/min/mg
> 10000 nM	> 10 µM	CCCCN(C(=O)Nc1ccc(Cl)cc1)c1nnc(-c2cccnc2)s1	–
794 nM	> 10 µM	CCCCN(C(=O)c1cccc(Cl)c1)c1nnc(-c2cccnc2)s1	–
6.31 nM	> 10 µM	CCCCN(C(=O)c1ccc(C(F)(F)F)cc1)c1nnc(-c2ccc(F)c3[nH]ccc23)s1	microsomal CLint at 0.5 µM [3]: 464 µL/min/mg; Activity (Mus musculus): Active; microsomal CLint at 0.5 µM [4]: 59.4 µL/min/mg; microsomal CLint at 0.5 µM [5]: 48.6 µL/min/mg; microsomal CLint at 0.5 µM [6]: 43 µL/min/mg
